Common to all, as to type: functional
One assay concerns Proteus mirabilis. The assay is described as follows: Antibacterial activity against Proteus mirabilis assessed as inhibition of microbial growth incubated for 18 to 22 hrs by broth microdilution method. In short, it runs like this: (§1)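 Broth microdilution in Mueller-Hinton II broth following NCCLS recommendations; compounds dissolved in DMSO.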
For another assay, the system named is Candida parapsilosis. Put plainly: Antifungal activity against Candida parapsilosis clinical isolates assessed as inhibition of microbial growth incubated for 24 hrs by broth microdilution method. The note with it: Lodderomyces parapsilosis. In short, it runs like this: (§2)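 Twenty-two clinical Candida isolates (8 C. albicans, 4 C. glabrata, 3 C. tropicalis, 3 C. krusei, 2 C. parapsilosis, 2 C. sake) were identified by colony morphology and biochemistry and subcultured at 35 °C for purity. Compounds were dissolved in DMSO and tested by broth microdilution in Sabouraud dextrose broth per NCCLS/CLSI/EUCAST guidance. Values are geometric mean MIC per species (µg/mL).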

For another assay, the system named is Klebsiella oxytoca. The assay is described as follows: Antibacterial activity against Klebsiella oxytoca assessed as inhibition of microbial growth incubated for 18 to 22 hrs by broth microdilution method. Summed up:
as §1

The next assay has as its system Staphylococcus aureus. The assay is described as follows: Antibacterial activity against Staphylococcus aureus assessed as inhibition of microbial growth incubated for 18 to 22 hrs by broth microdilution method. Summed up: as §1
The next assay has as its system Nakaseomyces glabratus. The assay is described as follows: Antifungal activity against Candida glabrata clinical isolates assessed as inhibition of microbial growth incubated for 24 hrs by broth microdilution method. In short, it runs like this: as §2
The next assay deals with Candida albicans. The assay is described as follows: Antifungal activity against Candida albicans clinical isolates assessed as inhibition of microbial growth incubated for 24 hrs by broth microdilution method. In short, it runs like this:
as §2

The test system of the next assay is Staphylococcus warneri. The assay is described as follows: Antibacterial activity against Staphylococcus warneri assessed as inhibition of microbial growth incubated for 18 to 22 hrs by broth microdilution method. Summed up: as §1
Another assay has as its system Enterobacter. Put plainly: Antibacterial activity against Enterobacter spp. assessed as inhibition of microbial growth incubated for 18 to 22 hrs by broth microdilution method. In short, it runs like this: as §1
The next assay deals with [Candida] sake. The assay is described as follows: Antifungal activity against Candida sake clinical isolates assessed as inhibition of microbial growth incubated for 24 hrs by broth microdilution method. The settings on record: Fermentozyma sake. In short, it runs like this: as §2
The test system of another assay is Escherichia coli. Put plainly: Antibacterial activity against Escherichia coli assessed as inhibition of microbial growth incubated for 18 to 22 hrs by broth microdilution method. In short, it runs like this: as §1
In a further assay the test system is Candida tropicalis. Put plainly: Antifungal activity against Candida tropicalis clinical isolates assessed as inhibition of microbial growth incubated for 24 hrs by broth microdilution method. In short, it runs like this: as §2
The subject of a further assay is Pichia kudriavzevii. Put plainly: Antifungal activity against Candida krusei clinical isolates assessed as inhibition of microbial growth incubated for 24 hrs by broth microdilution method. In short, it runs like this: as §2
The test system of a further assay is Enterococcus faecalis. Put plainly: Antibacterial activity against Streptococcus faecalis assessed as inhibition of microbial growth incubated for 18 to 22 hrs by broth microdilution method. In short, it runs like this: as §1

The record followed here is ChEMBL document CHEMBL4190362, “Synthesis, biological evaluation and quantitative structure-active relationships of 1,3-thiazolidin-4-one derivatives. A promising chemical scaffold endowed with high antifungal potency and low cytotoxicity” (Eur J Med Chem, 2017).

Consider `C/C(=N/N=C1/SCC(=O)N1Cc1ccccc1)c1ccccc1`, for which the MIC with Proteus mirabilis was ≥ 256 µg/mL; in the assay on Candida parapsilosis, 4 µg/mL; with Klebsiella oxytoca, ≥ 256 µg/mL; with Staphylococcus aureus, ≥ 256 µg/mL; in the assay on Nakaseomyces glabratus, 4 µg/mL; in the assay with Candida albicans, 8 µg/mL. Besides, the minimum inhibitory concentration (MIC) in the assay on Staphylococcus warneri was ≥ 256 µg/mL; in the assay on Enterobacter it was ≥ 256 µg/mL; in [Candida] sake it was 4 µg/mL; in the assay with Escherichia coli, ≥ 256 µg/mL; in the assay with Candida tropicalis, 128 µg/mL; in the assay on Pichia kudriavzevii, 4 µg/mL. Besides, the minimal inhibitory concentration (MIC) with Enterococcus faecalis is ≥ 256 µg/mL.
For `C/C(=N/N=C1/SCC(=O)N1Cc1ccccc1)C1CC1`, the minimum inhibitory concentration (MIC) with Proteus mirabilis was ≥ 256 µg/mL; in the assay with Candida parapsilosis, 2 µg/mL; in the assay with Klebsiella oxytoca, ≥ 256 µg/mL; in the assay with Staphylococcus aureus it was ≥ 256 µg/mL; with Nakaseomyces glabratus, 4 µg/mL; in the assay on Candida albicans, 2 µg/mL. Besides, the MIC is ≥ 256 µg/mL in the assay on Staphylococcus warneri; ≥ 256 µg/mL in the assay with Enterobacter; 2 µg/mL in assay [Candida] sake; ≥ 256 µg/mL with Escherichia coli; 2 µg/mL in the assay on Candida tropicalis; 2 µg/mL in the assay on Pichia kudriavzevii. Besides, the minimal inhibitory concentration (MIC) in the assay with Enterococcus faecalis is ≥ 256 µg/mL.
Take `CC/C(C)=N\N=C1\SCC(=O)N1Cc1ccccc1`: the MIC in the assay on Proteus mirabilis was ≥ 256 µg/mL; with Candida parapsilosis, 8 µg/mL; in the assay on Klebsiella oxytoca, ≥ 256 µg/mL; in the assay on Staphylococcus aureus, ≥ 256 µg/mL; in the assay with Nakaseomyces glabratus it was 16 µg/mL; in the assay with Candida albicans, 8 µg/mL. Also, the MIC in the assay on Staphylococcus warneri was ≥ 256 µg/mL; with Enterobacter, ≥ 256 µg/mL; in assay [Candida] sake it was 32 µg/mL; in the assay with Escherichia coli, ≥ 256 µg/mL; in the assay on Candida tropicalis, 8 µg/mL; in the assay with Pichia kudriavzevii, 16 µg/mL. For the same compound, the minimum inhibitory concentration (MIC) with Enterococcus faecalis was ≥ 256 µg/mL.
As for `O=C1CS/C(=N/N=C2CCCCCC2)N1Cc1ccccc1`, the MIC is ≥ 256 µg/mL with Proteus mirabilis; 256 µg/mL with Candida parapsilosis; ≥ 256 µg/mL in the assay on Klebsiella oxytoca; ≥ 256 µg/mL in the assay on Staphylococcus aureus; 256 µg/mL in the assay with Nakaseomyces glabratus; 256 µg/mL with Candida albicans. Further, the MIC was ≥ 256 µg/mL in the assay with Staphylococcus warneri; ≥ 256 µg/mL with Enterobacter; 256 µg/mL in [Candida] sake; ≥ 256 µg/mL in the assay on Escherichia coli; 256 µg/mL with Candida tropicalis; 256 µg/mL in the assay on Pichia kudriavzevii. For the same compound, the MIC with Enterococcus faecalis is ≥ 256 µg/mL.
In the case of `C/C(=N/N=C1/SCC(=O)N1Cc1ccccc1)c1cccc([N+](=O)[O-])c1`, the MIC was ≥ 256 µg/mL in the assay on Proteus mirabilis; 16 µg/mL in the assay with Candida parapsilosis; ≥ 256 µg/mL in the assay on Klebsiella oxytoca; ≥ 256 µg/mL with Staphylococcus aureus; 2 µg/mL with Nakaseomyces glabratus; 4 µg/mL in the assay with Candida albicans. Further, the MIC in the assay with Staphylococcus warneri was ≥ 256 µg/mL; with Enterobacter, ≥ 256 µg/mL; in assay [Candida] sake, 8 µg/mL; in the assay with Escherichia coli, ≥ 256 µg/mL; with Candida tropicalis it was 8 µg/mL; in the assay on Pichia kudriavzevii, 4 µg/mL. Moreover, the minimum inhibitory concentration (MIC) in the assay with Enterococcus faecalis is ≥ 256 µg/mL.
Consider `CC1CCC/C(=N/N=C2/SCC(=O)N2Cc2ccccc2)C1` (centres undefined), for which the MIC was ≥ 256 µg/mL with Proteus mirabilis; 4 µg/mL with Candida parapsilosis; ≥ 256 µg/mL in the assay with Klebsiella oxytoca; ≥ 256 µg/mL in the assay with Staphylococcus aureus; 8 µg/mL in the assay with Nakaseomyces glabratus; 8 µg/mL in the assay with Candida albicans. Moreover, the MIC was ≥ 256 µg/mL with Staphylococcus warneri; ≥ 256 µg/mL with Enterobacter; 4 µg/mL in [Candida] sake; ≥ 256 µg/mL in the assay with Escherichia coli; 8 µg/mL with Candida tropicalis; 4 µg/mL in the assay with Pichia kudriavzevii. For the same compound, the MIC in the assay on Enterococcus faecalis is ≥ 256 µg/mL.
Consider `C/C(=N\N=C1\SCC(=O)N1Cc1ccccc1)c1cc2ccccc2o1`, for which the minimum inhibitory concentration (MIC) with Proteus mirabilis was ≥ 256 µg/mL; in the assay with Candida parapsilosis, 32 µg/mL; with Klebsiella oxytoca it was ≥ 256 µg/mL; in the assay on Staphylococcus aureus, ≥ 256 µg/mL; with Nakaseomyces glabratus it was 4 µg/mL; in the assay on Candida albicans it was 4 µg/mL. The MIC in the assay on Staphylococcus warneri was ≥ 256 µg/mL; in the assay on Enterobacter it was ≥ 256 µg/mL; in assay [Candida] sake, 4 µg/mL; in the assay with Escherichia coli, ≥ 256 µg/mL; in the assay on Candida tropicalis, 32 µg/mL; with Pichia kudriavzevii it was 16 µg/mL. In the assay with Enterococcus faecalis, the MIC was ≥ 256 µg/mL.
Turning to `C/C(=N/N=C1/SCC(=O)N1Cc1ccccc1)c1cc2ccccc2oc1=O`, the MIC is ≥ 256 µg/mL in the assay with Proteus mirabilis; 128 µg/mL in the assay with Candida parapsilosis; ≥ 256 µg/mL in the assay on Klebsiella oxytoca; ≥ 256 µg/mL in the assay on Staphylococcus aureus; 32 µg/mL in the assay with Nakaseomyces glabratus; 256 µg/mL in the assay on Candida albicans. The MIC was ≥ 256 µg/mL in the assay on Staphylococcus warneri; ≥ 256 µg/mL in the assay on Enterobacter; 128 µg/mL in [Candida] sake; ≥ 256 µg/mL in the assay on Escherichia coli; 256 µg/mL with Candida tropicalis; 128 µg/mL in the assay on Pichia kudriavzevii. For the same compound, the minimum inhibitory concentration (MIC) in the assay on Enterococcus faecalis is ≥ 256 µg/mL.
Turning to `O=C1CS/C(=N/N=C\c2ccccc2)N1Cc1ccccc1`, the minimal inhibitory concentration (MIC) was ≥ 256 µg/mL in the assay with Proteus mirabilis; 4 µg/mL in the assay with Candida parapsilosis; ≥ 256 µg/mL in the assay with Klebsiella oxytoca; ≥ 256 µg/mL in the assay with Staphylococcus aureus; 4 µg/mL with Nakaseomyces glabratus; 4 µg/mL in the assay on Candida albicans. Besides, the MIC in the assay on Staphylococcus warneri was ≥ 256 µg/mL; with Enterobacter, ≥ 256 µg/mL; in [Candida] sake it was 16 µg/mL; in the assay with Escherichia coli, ≥ 256 µg/mL; with Candida tropicalis, 16 µg/mL; in the assay on Pichia kudriavzevii it was 16 µg/mL. Moreover, the MIC with Enterococcus faecalis was ≥ 256 µg/mL.
As for `C=CCC/C(C)=N\N=C1\SCC(=O)N1Cc1ccccc1`, the minimal inhibitory concentration (MIC) in the assay with Proteus mirabilis was ≥ 256 µg/mL; in the assay on Candida parapsilosis it was 8 µg/mL; in the assay with Klebsiella oxytoca, ≥ 256 µg/mL; with Staphylococcus aureus it was ≥ 256 µg/mL; in the assay with Nakaseomyces glabratus, 2 µg/mL; in the assay with Candida albicans, 8 µg/mL. Also, the minimum inhibitory concentration (MIC) is ≥ 256 µg/mL in the assay on Staphylococcus warneri; ≥ 256 µg/mL in the assay on Enterobacter; 8 µg/mL in assay [Candida] sake; ≥ 256 µg/mL in the assay with Escherichia coli; 8 µg/mL in the assay on Candida tropicalis; 8 µg/mL with Pichia kudriavzevii. Also, in the assay with Enterococcus faecalis, the minimum inhibitory concentration (MIC) was ≥ 256 µg/mL.
For `O=C1CS/C(=N/N=C\c2ccc([N+](=O)[O-])cc2)N1Cc1ccccc1`, the MIC was ≥ 256 µg/mL in the assay on Proteus mirabilis; 2 µg/mL in the assay on Candida parapsilosis; ≥ 256 µg/mL with Klebsiella oxytoca; ≥ 256 µg/mL in the assay with Staphylococcus aureus; 2 µg/mL with Nakaseomyces glabratus; 4 µg/mL in the assay with Candida albicans. Further, the MIC with Staphylococcus warneri was ≥ 256 µg/mL; with Enterobacter it was ≥ 256 µg/mL; in [Candida] sake, 4 µg/mL; with Escherichia coli, ≥ 256 µg/mL; with Candida tropicalis, 8 µg/mL; in the assay on Pichia kudriavzevii, 16 µg/mL. Further, the MIC with Enterococcus faecalis was ≥ 256 µg/mL.
As for `O=C1CS/C(=N/N=C\c2cccc3ccccc23)N1Cc1ccccc1`, the MIC was ≥ 256 µg/mL in the assay with Proteus mirabilis; 16 µg/mL with Candida parapsilosis; ≥ 256 µg/mL in the assay with Klebsiella oxytoca; ≥ 256 µg/mL with Staphylococcus aureus; 8 µg/mL in the assay on Nakaseomyces glabratus; 8 µg/mL with Candida albicans. Moreover, the minimum inhibitory concentration (MIC) in the assay on Staphylococcus warneri is ≥ 256 µg/mL; in the assay on Enterobacter it was ≥ 256 µg/mL; in [Candida] sake, 16 µg/mL; in the assay on Escherichia coli it was ≥ 256 µg/mL; with Candida tropicalis it was 16 µg/mL; with Pichia kudriavzevii, 16 µg/mL. Moreover, the MIC in the assay with Enterococcus faecalis is ≥ 256 µg/mL.
Regarding `CC1CCC(=N/N=C2/SCC(=O)N2Cc2ccccc2)CC1` (centres undefined), the MIC was ≥ 256 µg/mL in the assay on Proteus mirabilis; 16 µg/mL with Candida parapsilosis; ≥ 256 µg/mL in the assay on Klebsiella oxytoca; ≥ 256 µg/mL with Staphylococcus aureus; 8 µg/mL in the assay on Nakaseomyces glabratus; 8 µg/mL in the assay on Candida albicans. Also, the MIC in the assay on Staphylococcus warneri was ≥ 256 µg/mL; in the assay with Enterobacter it was ≥ 256 µg/mL; in [Candida] sake it was 16 µg/mL; in the assay with Escherichia coli, ≥ 256 µg/mL; in the assay on Candida tropicalis, 16 µg/mL; with Pichia kudriavzevii, 16 µg/mL. For the same compound, in the assay with Enterococcus faecalis, the MIC is ≥ 256 µg/mL.
